Laboratory results reported in ChEMBL document CHEMBL4041524, “Synthesis and Characterization of a Novel γ-Aminobutyric Acid Type A (GABAA) Receptor Ligand That Combines Outstanding Metabolic Stability, Pharmacokinetics, and Anxiolytic Efficacy” (J Med Chem, 2016).
Active and inactive are the calls of the source. The rule behind the calls is not given here.

Tests used:
Mus musculus [1] = assay: Toxicity in Swiss mouse assessed as change in motor coordination by measuring number of falls from the rotating rod at 10 mg/kg, ip administered 30 mins prior to testing measured for 2 mins by rotarod test relative to control; type: organism-based; details: in vivo
Summary of the method: (§1)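 The same mice used for marble burying were placed on a rotarod at 4 r.p.m. for 2 min. No fall was scored success, one fall partial, and two falls failure.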

[2] = Drug uptake in Sprague-Dawley rat brain at 10 mg/kg, po measured after 120 mins by LC-MS/MS analysis; type: ADME, organism-based; details: read-out: Drug uptake
Summary of the method: (§2)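 Sprague-Dawley rats (n = 3 per time point) were given 10 mg/kg p.o. Total plasma concentrations were taken at 15, 30, 60 and 120 min. Brain levels of the dosed ligand and of the carboxylic acid metabolite were taken at 60 or 120 min.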

[3] = biological target: T1, GABA-A receptor; alpha-5/beta-3/gamma-2 (Homo sapiens) (UniProt P18507+P28472+P31644); assay: Modulation of recombinant GABA alpha5beta3gamma2 receptor (unknown origin) expressed in Xenopus laevis oocytes assessed as change in GABA-induced EC(3 to 6) current at 10 uM by two-electrode voltage clamp assay; type: cell-based
Summary of the method: (§3)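 Xenopus laevis oocytes expressing α1, α2, α3 or α5 β3γ2 GABAARs were recorded by two-electrode voltage clamp. Modulation of the GABA EC3-6 current (taken as 100%) was tested at 100 nM, 1 μM and 10 μM in the same cells. Values are mean ± SEM, n = 3–4.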

Mus musculus [4] = assay: Anxiolytic-like activity in Swiss Webster mouse marble burying model of anxiety assessed as suppression of marble burying activity at 30 mg/kg, ip administered 30 mins prior to test relative to vehicle-control; type: functional, organism-based
Summary of the method: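 Male NIH Swiss Webster mice (n = 10) received vehicle or compound at 10 or 30 mg/kg i.p. 30 min before marble burying testing. Sedation-like behaviour was noted by observation. Analysis was ANOVA with Dunnett's test vs vehicle.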

[5] = biological target: T2, GABA-A receptor; alpha-3/beta-3/gamma-2 (Homo sapiens) (UniProt P18507+P28472+P34903); assay: Modulation of recombinant GABA alpha3beta3gamma2 receptor (unknown origin) expressed in Xenopus laevis oocytes assessed as change in GABA-induced EC(3 to 6) current at 1 uM by two-electrode voltage clamp assay; type: cell-based; summary of the method: as §3
Mus musculus [6] = assay: Toxicity in Swiss mouse assessed as change in motor coordination by measuring number of falls from the rotating rod at 30 mg/kg, ip administered 30 mins prior to testing measured for 2 mins by rotarod test relative to control; type: organism-based; details: in vivo; summary of the method: as §1
[7] = biological target: T1, GABA-A receptor; alpha-5/beta-3/gamma-2 (Homo sapiens); assay: Modulation of recombinant GABA alpha5beta3gamma2 receptor (unknown origin) expressed in Xenopus laevis oocytes assessed as change in GABA-induced EC(3 to 6) current by two-electrode voltage clamp assay; type: cell-based; summary of the method: as §3
[8] = biological target: T3, GABA-A receptor; alpha-2/beta-3/gamma-2 (Homo sapiens) (UniProt P18507+P28472+P47869); assay: Modulation of recombinant GABA alpha2beta3gamma2 receptor (unknown origin) expressed in Xenopus laevis oocytes assessed as change in GABA-induced EC(3 to 6) current at 100 nM by two-electrode voltage clamp assay; type: cell-based; summary of the method: as §3
[9] = biological target: T4, GABA-A receptor; alpha-1/beta-3/gamma-2 (Homo sapiens) (UniProt P14867+P18507+P28472); assay: Modulation of recombinant GABA alpha1beta3gamma2 receptor (unknown origin) expressed in Xenopus laevis oocytes assessed as change in GABA-induced EC(3 to 6) current by two-electrode voltage clamp assay; type: cell-based; summary of the method: as §3
[10] = Total plasma concentration in Sprague-Dawley rat at 10 mg/kg, po measured after 120 mins by LC-MS/MS analysis; type: ADME, organism-based; summary of the method: as §2
[11] = biological target: T4, GABA-A receptor; alpha-1/beta-3/gamma-2 (Homo sapiens); assay: Modulation of recombinant GABA alpha1beta3gamma2 receptor (unknown origin) expressed in Xenopus laevis oocytes assessed as change in GABA-induced EC(3 to 6) current at 10 uM by two-electrode voltage clamp assay; type: cell-based; summary of the method: as §3
[12] = biological target: T2, GABA-A receptor; alpha-3/beta-3/gamma-2 (Homo sapiens); assay: Modulation of recombinant GABA alpha3beta3gamma2 receptor (unknown origin) expressed in Xenopus laevis oocytes assessed as change in GABA-induced EC(3 to 6) current at 100 nM by two-electrode voltage clamp assay; type: cell-based; summary of the method: as §3
[13] = biological target: T1, GABA-A receptor; alpha-5/beta-3/gamma-2 (Homo sapiens); assay: Modulation of recombinant GABA alpha5beta3gamma2 receptor (unknown origin) expressed in Xenopus laevis oocytes assessed as change in GABA-induced EC(3 to 6) current at 1 uM by two-electrode voltage clamp assay; type: cell-based; summary of the method: as §3
Rattus norvegicus [14] = assay: Anxiolytic like activity in water-deprived Sprague-Dawley rat assessed as increase in water drinking time during punished period at 30 mg/kg, po administered 30 prior to testing by Vogel conflict test relative to vehicle control; type: functional
Summary of the method: (§4)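 Water-deprived male Sprague-Dawley rats (n = 6–8) drank during unpunished and punished periods, with licking suppressed by mild shock in punished periods. Compounds were given 30 min before testing. Analysis was ANOVA with Dunnett's test.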

[15] = Cytotoxicity against HEK293T cells assessed as viable cells measured after 18 hrs by CellTiter-Glo assay; type: cell-based, HEK-293T; details: human, read-out: LD50
Summary of the method: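 HEK293T cells were exposed to compound for 18 h (n = 4). Viable cells were quantified with CellTiter-Glo, and LD50 was derived.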

Liver [16] = assay: Metabolic stability in rat liver microsomes assessed as compound remaining at 4 uM measured after 30 mins in presence of NADPH by LC-MS/MS analysis; type: ADME, microsome; details: 0.5 h
Summary of the method: (§5)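 Human, mouse or rat liver microsomes were incubated with compound at 4 μM final for 30 min at 37 °C (n = 1). Percent of parent remaining was quantified by LC-MS/MS.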

[17] = Total plasma concentration in Sprague-Dawley rat at 10 mg/kg, po measured after 60 mins by LC-MS/MS analysis; type: ADME, organism-based; summary of the method: as §2
[18] = biological target: T4, GABA-A receptor; alpha-1/beta-3/gamma-2 (Homo sapiens); assay: Modulation of recombinant GABA alpha1beta3gamma2 receptor (unknown origin) expressed in Xenopus laevis oocytes assessed as change in GABA-induced EC(3 to 6) current at 1 uM by two-electrode voltage clamp assay; type: cell-based; summary of the method: as §3
[19] = biological target: T3, GABA-A receptor; alpha-2/beta-3/gamma-2 (Homo sapiens); assay: Modulation of recombinant GABA alpha2beta3gamma2 receptor (unknown origin) expressed in Xenopus laevis oocytes assessed as change in GABA-induced EC(3 to 6) current by two-electrode voltage clamp assay; type: cell-based; summary of the method: as §3
[20] = biological target: T3, GABA-A receptor; alpha-2/beta-3/gamma-2 (Homo sapiens); assay: Modulation of recombinant GABA alpha2beta3gamma2 receptor (unknown origin) expressed in Xenopus laevis oocytes assessed as change in GABA-induced EC(3 to 6) current at 1 uM by two-electrode voltage clamp assay; type: cell-based; summary of the method: as §3
Liver [21] = assay: Metabolic stability in human liver microsomes assessed as compound remaining at 4 uM measured after 30 mins in presence of NADPH by LC-MS/MS analysis; type: ADME, microsome; details: 0.5 h; summary of the method: as §5
[22] = biological target: T3, GABA-A receptor; alpha-2/beta-3/gamma-2 (Homo sapiens); assay: Modulation of recombinant GABA alpha2beta3gamma2 receptor (unknown origin) expressed in Xenopus laevis oocytes assessed as change in GABA-induced EC(3 to 6) current at 10 uM by two-electrode voltage clamp assay; type: cell-based; summary of the method: as §3
[23] = Total plasma concentration in Sprague-Dawley rat at 10 mg/kg, po measured after 30 mins by LC-MS/MS analysis; type: ADME, organism-based; summary of the method: as §2
Brain = assay: Drug metabolism in Sprague-Dawley rat brain assessed as (E)-8-ethynyl-6-(pyridin-2-yl)-4H-benzo[f]imidazo[1,5-a][1,4]diazepine-3-carboxylic acid formation at 10 mg/kg, po measured after 120 mins by LC-MS/MS analysis; type: ADME, organism-based; details: in vivo, 2 h; summary of the method: as §2
[24] = biological target: T2, GABA-A receptor; alpha-3/beta-3/gamma-2 (Homo sapiens); assay: Modulation of recombinant GABA alpha3beta3gamma2 receptor (unknown origin) expressed in Xenopus laevis oocytes assessed as change in GABA-induced EC(3 to 6) current at 10 uM by two-electrode voltage clamp assay; type: cell-based; summary of the method: as §3
[25] = Total plasma concentration in Sprague-Dawley rat at 10 mg/kg, po measured after 15 mins by LC-MS/MS analysis; type: ADME, organism-based; summary of the method: as §2
Liver [26] = assay: Metabolic stability in mouse liver microsomes assessed as compound remaining at 4 uM measured after 30 mins in presence of NADPH by LC-MS/MS analysis; type: ADME, microsome; details: 0.5 h; summary of the method: as §5
[27] = biological target: T2, GABA-A receptor; alpha-3/beta-3/gamma-2 (Homo sapiens); assay: Modulation of recombinant GABA alpha3beta3gamma2 receptor (unknown origin) expressed in Xenopus laevis oocytes assessed as change in GABA-induced EC(3 to 6) current by two-electrode voltage clamp assay; type: cell-based; summary of the method: as §3
Rattus norvegicus [28] = assay: Toxicity in water-deprived Sprague-Dawley rat assessed as effect on water drinking time during nonpunished period at 20 mg/kg, po by Vogel conflict test; type: organism-based; details: in vivo; summary of the method: as §4

For `C#Cc1ccc2c(c1)C(c1ccccn1)=NCc1c(C(=O)OCC)ncn1-2`, the Activity (Mus musculus [1]) was “Toxic”, the concentration at 2 h [2] was less than 12.2 nM and the Activity [3] was 158%. The Activity (Mus musculus [4]) was “Active”, the Activity [5] was 195% and the Activity (Mus musculus [6]) was “Toxic”. The Activity [7] was “Dose-dependent effect”, the Activity [8] was 111% and the Activity [9] was “Dose-dependent effect”. It also gave a concentration at 2 h [10] of less than 12.2 nM, an Activity [11] of 178% and an Activity [12] of 119%. For the same compound, the Activity [13] was 134%, the Activity (Rattus norvegicus [14]) was “inactive” and the CC50 at 18 h [15] was greater than 100 µM. For the same compound, the Stability (Liver [16]) was 58%, the concentration at 1 h [17] was less than 12.2 nM and the Activity [18] was 147%. The Activity [19] was “Dose-dependent effect”, the Activity [20] was 207% and the Stability (Liver [21]) was 86%. The Activity [22] was 244%, the concentration at 0.5 h [23] was less than 12.2 nM and the Drug metabolism (Brain) was 10 nM. It also gave an Activity [24] of 305%, a concentration at 0.25 h [25] of less than 12.2 nM and a Stability (Liver [26]) of 57%. For the same compound, the Activity [27] was “Dose-dependent effect”.

For `CNC1=Nc2ccc(Cl)cc2C(c2ccccc2)=[N+]([O-])C1` [CHLORDIAZEPOXIDE], the Activity (Rattus norvegicus [28]) was “Non-Toxic”.
